Measurements collected from several papers.
Effect on: cell growth or viability

O=C(Nc1ccc(-c2ccc3ncn(Cc4ccccc4)c(=O)c3c2)cn1)c1ccc(F)cc1  IC50 (A549; CCK-8; 72 h): > 10 µM
CS(=O)(=O)CCNCc1ccc(-c2ccc3ncnc(Nc4ccc(OCc5cccc(F)c5)c(Cl)c4)c3c2)o1  IC50 (NCI-H2170; ATP luminescence): 0.122 µM
NNc1nc2ccc(Br)cc2c(=O)n1-c1ccc(F)cc1  IC50 (NIH3T3; MTT; 48 h): > 200 µM
O=C1Nc2ccccc2/C1=N/N=C/c1cccc([N+](=O)[O-])c1  IC50 (HUVEC; MTT; 48 h): 119 µg/mL
CCCn1cnc2ccc(-c3ccc(N4CCC(C)CC4=O)nc3)cc2c1=O (centres unmarked)  IC50 (A549; CCK-8; 72 h): > 10 µM
COc1c(Cl)cccc1Nc1c(-c2ccncc2OC[C@@H]2COCCO2)[nH]c2c1C(=O)NCC2  IC50 (NCI-H2170; ATP luminescence): 0.0246 µM
COc1cccc2c1C(=O)c1c(O)c3c(c(O)c1C2=O)C[C@@](O)(C(=O)CO)C[C@@H]3O[C@H]1C[C@H](N)[C@H](O)[C@H](C)O1  IC50 (HUVEC; MTT; 24 h): 31.2 µM
Cc1ccc(NNc2nc3ccc(Br)cc3c(=O)n2-c2ccccc2)cc1  IC50 (NIH3T3; MTT; 48 h): 14.8 µM
C=CCn1c(=O)c2cnc(Nc3ccc(N4CCN(C)CC4)cc3)nc2n1-c1ccc2c(n1)[C@@](O)(CC)CC2  IC50 (NCI-H1048; ATP luminescence; 72 h): 0.31 µM
CCCCn1cnc2ccc(-c3ccc(NC(=O)Nc4ccc(F)cc4)nc3)cc2c1=O  IC50 (A549; CCK-8; 72 h): 0.79 µM
COc1ccccc1/C=N/N=C1\C(=O)Nc2ccccc21  IC50 (HUVEC; MTT; 48 h): 112 µg/mL
O[C@@H]1[C@@H](O)[C@H](Nc2cc3cccnc3c3ncccc23)OC[C@H]1O  IC50 (HFF-1; MTT; 48 h, dark): 42.8 µM
CC(=O)Nc1ccc(O)cc1  IC50 (NIH3T3; 96 h): 65.4 µM
CN(C)C(=O)Nc1nc2c(Cl)cc(Cl)cc2c(=O)n1-c1ccccc1  IC50 (NIH3T3; MTT; 48 h): 38.2 µM
CCCCn1cnc2ccc(-c3ccc(NC(=O)Nc4ccccc4)nc3)cc2c1=O  IC50 (A549; CCK-8; 72 h): 1.24 µM
COc1cc(C(=O)c2nc(-c3cccc4[nH]ccc34)c(C)[nH]2)cc(OC)c1OC  IC50 (PC-3; MTS; 72 h): 0.0192 µM
Cc1c(C)c2c(c(C)c1O)CCC(C)(COc1ccc(CC3SC(=O)NC3=O)cc1)O2 (centres unmarked)  IC50 (NIH3T3; 96 h): 37.1 µM
NNc1nc2c(Cl)cc(Cl)cc2c(=O)n1-c1ccc(F)cc1  IC50 (NIH3T3; MTT; 48 h): 73.7 µM
CCCCC(=O)Nc1ccc(-c2cnc3ccn(CCC)c(=O)c3c2)cn1  IC50 (A549; CCK-8; 72 h): > 10 µM
COc1cc(C(=O)c2nc(-c3ccc4cc[nH]c4c3)c[nH]2)cc(OC)c1OC  IC50 (PC-3; MTS; 72 h): 0.0202 µM
